The target in assay [1] is T1, Tyrosine-protein phosphatase non-receptor type 1 (Homo sapiens) (UniProt P18031).
T1 sequence (whole entry): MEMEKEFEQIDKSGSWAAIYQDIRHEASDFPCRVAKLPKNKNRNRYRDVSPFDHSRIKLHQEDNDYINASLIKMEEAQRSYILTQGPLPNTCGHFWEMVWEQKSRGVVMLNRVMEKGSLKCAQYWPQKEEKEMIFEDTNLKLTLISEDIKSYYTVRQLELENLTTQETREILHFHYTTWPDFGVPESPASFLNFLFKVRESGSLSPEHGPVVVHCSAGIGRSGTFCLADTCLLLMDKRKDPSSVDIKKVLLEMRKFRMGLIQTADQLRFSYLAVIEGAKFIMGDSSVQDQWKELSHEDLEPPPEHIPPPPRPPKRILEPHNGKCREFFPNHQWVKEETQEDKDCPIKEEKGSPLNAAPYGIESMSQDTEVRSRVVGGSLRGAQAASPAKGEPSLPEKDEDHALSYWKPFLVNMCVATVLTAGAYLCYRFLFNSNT
Kind of assay: Inhibitory activity against protein tyrosine phosphatases (PTP1B) (Kis=slope inhibitory constant). In a few lines: (§1)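 Recombinant enzymes used: human PTP1B and LAR bearing both PTPase domains. Compounds were dissolved in DMSO, with 10% DMSO final in all reactions. Buffer was 50 mM 3,3-dimethylglutarate, pH 7.0, ionic strength 0.15 M set with NaCl, at 30 °C. Initial rates of pNPP hydrolysis were measured at eight substrate levels (0.2–5 Km) and three fixed inhibitor levels. Reactions were quenched with NaOH and read at A405 (ε 18 000 M⁻¹ cm⁻¹), correcting for non-enzymatic hydrolysis. Kis (slope) and Kii (intercept) were obtained from steady-state kinetics.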

Assay [2] has as its target Dual specificity protein phosphatase 3 (Homo sapiens) (UniProt P51452). Description: Inhibitory activity against human recombinant vaccinia H1 related phosphatase (Dual specificity protein phosphatase 3). Summed up:
(§2)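 Recombinant enzymes: human PTP1B; human PTPα intracellular fragment with both PTPase domains, cleaved from GST fusion; LAR with both PTPase domains; VHR purified to homogeneity. pNPP hydrolysis at 30 °C, pH 7.0, 50 mM 3,3-dimethylglutarate, ionic strength 0.15 M (NaCl), 10% DMSO final. Quenched with 1 N NaOH, A405 read. Ki from eight pNPP levels (0.2–5 Km) at three inhibitor concentrations.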

Assay [3] addresses Receptor-type tyrosine-protein phosphatase alpha (Homo sapiens) (UniProt P18433). Description: Inhibitory activity against protein tyrosine phosphatases alpha (PTP alpha). In a few lines: as §2
Assay [4] concerns the target T1, Tyrosine-protein phosphatase non-receptor type 1 (Homo sapiens). Kind of assay: Inhibitory activity against protein tyrosine phosphatases (PTP1B) (Kii=intercept inhibitory constant). In a few lines: as §1
The target in assay [5] is Receptor-type tyrosine-protein phosphatase F (Rattus norvegicus) (UniProt Q64604). Kind of assay: (§3) Inhibitory activity against rat recombinant leukocyte-common antigen-related molecule (LAR). In a few lines: as §2
Assay [6] shares this target. Described as §3. Summed up:
as §1
The source holds these as a separate data set.

For assay [7], the target named is T1, Tyrosine-protein phosphatase non-receptor type 1 (Homo sapiens). Kind of assay: Inhibitory activity against protein tyrosine phosphatases (PTP1B); no inhibition at 1 mM.

The structures appear in SMILES notation. Where “and” joins values, the source holds several entries; their conditions need not be identical. Equal entries are not always repeated. A value given as a limit tells only on which side of the number the result lay.

Chain of Receptor-type tyrosine-protein phosphatase alpha (Homo sapiens) (P18433 20-802 limits assumed): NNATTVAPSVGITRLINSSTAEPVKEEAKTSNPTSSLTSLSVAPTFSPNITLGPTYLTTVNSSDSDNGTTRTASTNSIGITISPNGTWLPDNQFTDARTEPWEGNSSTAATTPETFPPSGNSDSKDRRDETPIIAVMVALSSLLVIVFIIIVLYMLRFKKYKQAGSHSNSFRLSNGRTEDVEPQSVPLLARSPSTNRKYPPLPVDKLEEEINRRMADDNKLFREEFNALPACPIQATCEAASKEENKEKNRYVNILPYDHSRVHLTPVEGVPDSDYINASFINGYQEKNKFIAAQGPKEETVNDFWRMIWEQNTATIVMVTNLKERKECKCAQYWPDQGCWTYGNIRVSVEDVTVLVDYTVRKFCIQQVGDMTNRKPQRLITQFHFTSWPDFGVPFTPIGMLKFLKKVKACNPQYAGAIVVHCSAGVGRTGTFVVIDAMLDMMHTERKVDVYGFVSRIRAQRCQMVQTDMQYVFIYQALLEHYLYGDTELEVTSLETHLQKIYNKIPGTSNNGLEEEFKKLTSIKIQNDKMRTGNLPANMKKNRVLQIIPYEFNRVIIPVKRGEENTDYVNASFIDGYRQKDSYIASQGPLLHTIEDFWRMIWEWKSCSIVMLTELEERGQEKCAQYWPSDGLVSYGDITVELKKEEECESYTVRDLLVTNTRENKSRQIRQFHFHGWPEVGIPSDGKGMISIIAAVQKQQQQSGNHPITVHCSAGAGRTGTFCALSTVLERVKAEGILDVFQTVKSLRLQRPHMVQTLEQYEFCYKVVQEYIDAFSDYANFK
Chain of Receptor-type tyrosine-protein phosphatase F (Rattus norvegicus) (Q64604 whole entry): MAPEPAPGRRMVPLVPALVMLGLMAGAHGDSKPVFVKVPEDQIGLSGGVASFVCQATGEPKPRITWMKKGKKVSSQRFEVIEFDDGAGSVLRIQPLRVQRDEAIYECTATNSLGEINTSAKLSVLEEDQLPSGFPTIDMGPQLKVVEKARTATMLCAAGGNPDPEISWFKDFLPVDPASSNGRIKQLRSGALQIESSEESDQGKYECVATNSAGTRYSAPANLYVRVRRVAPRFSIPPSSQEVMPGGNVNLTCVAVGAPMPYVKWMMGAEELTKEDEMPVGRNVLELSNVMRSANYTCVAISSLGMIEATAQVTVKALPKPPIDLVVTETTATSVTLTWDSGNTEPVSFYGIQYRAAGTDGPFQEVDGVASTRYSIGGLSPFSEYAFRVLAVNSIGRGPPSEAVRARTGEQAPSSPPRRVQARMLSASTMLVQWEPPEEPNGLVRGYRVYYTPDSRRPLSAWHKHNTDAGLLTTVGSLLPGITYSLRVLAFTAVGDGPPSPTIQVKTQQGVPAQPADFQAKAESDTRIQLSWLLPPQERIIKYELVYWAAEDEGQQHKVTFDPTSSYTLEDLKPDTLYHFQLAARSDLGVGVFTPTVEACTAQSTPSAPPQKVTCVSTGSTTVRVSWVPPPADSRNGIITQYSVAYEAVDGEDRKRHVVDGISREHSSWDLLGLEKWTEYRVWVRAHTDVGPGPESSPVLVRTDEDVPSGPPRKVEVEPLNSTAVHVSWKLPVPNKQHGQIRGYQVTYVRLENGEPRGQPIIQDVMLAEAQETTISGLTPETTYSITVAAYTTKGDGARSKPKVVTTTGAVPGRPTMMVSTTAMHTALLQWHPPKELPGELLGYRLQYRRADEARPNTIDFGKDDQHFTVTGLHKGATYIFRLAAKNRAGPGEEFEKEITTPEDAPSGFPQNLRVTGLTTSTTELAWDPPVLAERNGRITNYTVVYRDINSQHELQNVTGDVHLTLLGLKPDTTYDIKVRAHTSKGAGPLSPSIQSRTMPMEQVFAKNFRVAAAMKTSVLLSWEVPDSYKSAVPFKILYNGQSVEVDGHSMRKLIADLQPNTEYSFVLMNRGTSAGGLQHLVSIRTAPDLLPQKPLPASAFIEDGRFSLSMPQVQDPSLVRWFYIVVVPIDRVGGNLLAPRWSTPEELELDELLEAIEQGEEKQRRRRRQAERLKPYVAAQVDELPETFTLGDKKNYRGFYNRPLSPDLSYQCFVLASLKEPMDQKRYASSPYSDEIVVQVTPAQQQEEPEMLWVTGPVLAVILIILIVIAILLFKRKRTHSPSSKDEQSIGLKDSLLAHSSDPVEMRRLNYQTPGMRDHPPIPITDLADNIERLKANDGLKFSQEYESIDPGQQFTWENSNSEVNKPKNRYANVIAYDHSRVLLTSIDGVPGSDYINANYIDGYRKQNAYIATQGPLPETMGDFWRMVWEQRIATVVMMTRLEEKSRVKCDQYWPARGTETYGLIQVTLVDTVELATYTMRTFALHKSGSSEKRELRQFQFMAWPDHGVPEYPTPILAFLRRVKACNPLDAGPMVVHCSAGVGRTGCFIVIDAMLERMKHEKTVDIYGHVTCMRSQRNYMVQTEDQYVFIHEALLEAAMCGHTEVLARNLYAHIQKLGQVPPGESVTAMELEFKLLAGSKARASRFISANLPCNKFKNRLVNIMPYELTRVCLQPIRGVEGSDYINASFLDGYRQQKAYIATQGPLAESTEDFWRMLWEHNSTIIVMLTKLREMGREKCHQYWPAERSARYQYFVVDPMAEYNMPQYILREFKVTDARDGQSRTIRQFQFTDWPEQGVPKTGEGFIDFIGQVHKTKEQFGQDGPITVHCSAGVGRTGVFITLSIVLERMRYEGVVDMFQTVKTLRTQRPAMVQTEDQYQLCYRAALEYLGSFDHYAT
Chain of Dual specificity protein phosphatase 3 (Homo sapiens) (P51452 whole entry, looked up, the tested form may be a part): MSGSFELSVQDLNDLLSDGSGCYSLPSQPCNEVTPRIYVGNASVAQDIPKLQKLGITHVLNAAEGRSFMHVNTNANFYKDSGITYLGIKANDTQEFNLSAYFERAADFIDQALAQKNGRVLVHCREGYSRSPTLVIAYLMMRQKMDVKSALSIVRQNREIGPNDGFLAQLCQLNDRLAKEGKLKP

Take `O=C(CSc1nnc(Nc2ccc(F)cc2)s1)c1ccc(Cl)cc1`: the Kis was 110 µM in assay [1], above 100 µM in assay [2], 57 µM in assay [3] and 53 µM in assay [5]. For the same molecule, the Kii amounted to 131 µM in assay [4] and 92 µM in assay [6].

Turning to `O=S(=O)(O)c1ccc2c3c(ccc2c1)CCCC3`, the Kis in assay [1] is 240 µM; in assay [2], above 1000 µM; in assay [3], 410 µM; in assay [5], above 1000 µM.

`O=[N+]([O-])c1ccc(OS(=O)(=O)O)cc1`: the Kis in assay [1] stood at 10000 µM.

On to `O=C(O)c1ccc(Oc2ccc(C(=O)c3ccc4c(c3)C(=O)OC4=O)cc2)cc1`, for which the Kis is 510 µM in assay [1], above 1000 µM in assay [2], above 1000 µM in assay [3] and above 1000 µM in assay [5].

Take `O=C(/C=C/c1cccc([N+](=O)[O-])c1)c1c(O)nc2cc([N+](=O)[O-])ccc2c1-c1ccccc1`: the Kis in assay [1] is 54 µM; in assay [2] it was above 100 µM; in assay [3], above 100 µM; in assay [5] it was above 100 µM.

For `Cc1ccc2c(c1)nc(S)n2CNc1ccc(C(=O)O)c(O)c1`, the Kis in assay [1] worked out at 750 µM.

For the molecule `O=C(O)c1cc(NCn2c(S)nc3ccccc32)ccc1O`, the Kis in assay [1] was 61 µM; in assay [2], above 100 µM; in assay [3], 180 µM; in assay [5] it was above 100 µM.

Consider `C[C@]12CC[C@@H]3c4ccc(OS(=O)(=O)O)cc4CC[C@H]3[C@@H]1CCC2=O`, for which the Kis in assay [1] worked out at 2100 µM.

Consider `O=C1c2ccccc2-c2cc([N+](=O)[O-])cc3cccc1c23`, for which the Kis in assay [1] was 21 µM; in assay [2] it was above 100 µM; in assay [3], above 100 µM; in assay [5] it was 68 µM and 57 µM.

Consider `C[C@]12CC[C@@H]3c4ccc(OS(=O)(=O)O)cc4CC[C@H]3[C@@H]1CC[C@@H]2O`, for which, in assay [7], the NI result was “no inhibition at 1 mM”.

Take `O=S(=O)(O)Oc1c2ccccc2c2ccc3c(OS(=O)(=O)O)c4ccccc4c4ccc1c2c34`: the Kis was 39 µM in assay [1], above 100 µM in assay [2], above 100 µM in assay [3] and above 100 µM in assay [5].

As to `O=C(O)c1ccccc1O`, the Kis in assay [1] was 19400 µM.

Values taken from ChEMBL document CHEMBL1133111, “Structure-based discovery of small molecule inhibitors targeted to protein tyrosine phosphatase 1B” (J Med Chem, 2000).
